The results in this text go back to ChEMBL document CHEMBL1134649, “Syntheses and structure--activity relationships of novel apio and thioapio dideoxydidehydronucleosides as anti-HCMV agents” (J Med Chem, 2001).

≈ marks a conversion by molar mass, not a printed value.

The subject of assay [1] is Human betaherpesvirus 5. In words: Antiviral activity was determined against Human cytomegalovirus (HCMV) strain AD-169 using CPE inhibition assay. The class given is functional, organism-based. Summed up: (§1)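 HEL cells in stationary phase were infected at 2–4 CCID50 per well and the virus was adsorbed 2 h at 37 °C. Unadsorbed virus was removed and compound in MEM/2% FBS was added, in duplicate per concentration, for 6 days. CPE was read either microscopically (70% ethanol fixation, Giemsa stain) or by fluorescein diacetate fluorescence (485/538 nm). EC50 was taken from semilog plots of %CPE against concentration.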

For assay [2], the system named is Human betaherpesvirus 5. In words: Antiviral activity was determined against Human cytomegalovirus (HCMV) strain Davis using CPE inhibition assay. The class given is functional, organism-based. Summed up:
as §1

The subject of a further assay is HEL 299. Kind of assay: Cytotoxic concentration of compound was tested against HEL299(human embryonic lung fibroblast) cells using cytotoxic assay. It counts as functional. The essentials:
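Run as a mock-infected control alongside the antiviral assay in HEL cells, with the same 6-day incubation in MEM/2% FBS. Viability was read by propidium iodide fluorescence in place of fluorescein diacetate. CC50 is the concentration giving 50% loss of viability.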

One may read the EC50 as the concentration needed to bring the measured effect to its halfway point. Low values mean an effect from little substance, high ones a need for much substance. Usually CC50 stands for the concentration giving 50% cytotoxicity. Read a low CC50 as greater toxicity to the cells. For the compound `O=C(O)P(=O)(O)O` [FOSCARNET], the EC50 with Human betaherpesvirus 5 [1] worked out at 64.9 µg/mL (≈ 515 µM); in the assay with Human betaherpesvirus 5 [2], 38.7 µg/mL (≈ 307 µM). This compound also showed a half-maximal cytotoxic concentration (CC50) in the assay on HEL 299 of over 300 µg/mL.

`O=c1ccn(C2C=C(CO)CO2)c(=O)[nH]1` (stereo not given): the EC50 is 11.7 µg/mL (≈ 55.7 µM) in the assay with Human betaherpesvirus 5 [1] and over 33.3 µg/mL in the assay on Human betaherpesvirus 5 [2]. In the assay on HEL 299, this compound yielded a half-maximal cytotoxic concentration (CC50) of 33.3 µg/mL (≈ 158 µM).

For `Cc1cn(C2C=C(CO)CS2)c(=O)[nH]c1=O` (stereo not given), the EC50 in the assay on Human betaherpesvirus 5 [1] and in the assay with Human betaherpesvirus 5 [2] was over 100 µg/mL each time. In the assay with HEL 299, the 50% cytotoxic concentration (CC50) was over 100 µg/mL.

For the compound `O=c1[nH]c(=O)n(C2C=C(CO)CO2)cc1Cl` (stereo not given), the concentration giving a half-maximal response (EC50) in the assay with Human betaherpesvirus 5 [1] came out at 41.7 µg/mL (≈ 170 µM); in the assay on Human betaherpesvirus 5 [2] it was 25.1 µg/mL (≈ 103 µM). The compound further came in with a CC50 in the assay with HEL 299 of 63.3 µg/mL (≈ 259 µM).

For the compound `O=c1[nH]c(=O)n(C2C=C(CO)CO2)cc1Br` (stereo not given), the 50% effective concentration (EC50) worked out at 33.7 µg/mL (≈ 117 µM) with Human betaherpesvirus 5 [1] and 25.4 µg/mL (≈ 87.9 µM) in the assay on Human betaherpesvirus 5 [2]. This compound also gave a CC50 in the assay with HEL 299 of over 100 µg/mL.

On to `O=c1[nH]c(=O)n(C2C=C(CO)CO2)cc1F` (stereo not given), for which the concentration for a half-maximal effect (EC50) amounted to 6.9 µg/mL (≈ 30.2 µM) with Human betaherpesvirus 5 [1] and 2.81 µg/mL (≈ 12.3 µM) in the assay with Human betaherpesvirus 5 [2]. Further, the 50% cytotoxic concentration (CC50) in the assay with HEL 299 was over 100 µg/mL.

As for `Cc1cn(C2C=C(CO)CO2)c(=O)[nH]c1=O` (stereo not given), the results for the EC50 in the assay on Human betaherpesvirus 5 [1] and in the assay with Human betaherpesvirus 5 [2] were 33.3 µg/mL (≈ 149 µM) and 16.6 µg/mL (≈ 74 µM), respectively. In addition, the CC50 with HEL 299 was over 100 µg/mL.

For the compound `O=c1ccn(C2C=C(CO)CS2)c(=O)[nH]1` (stereo not given), the EC50 in the assay on Human betaherpesvirus 5 [1] and with Human betaherpesvirus 5 [2] was over 100 µg/mL throughout. The same compound had a CC50 in the assay with HEL 299 of over 100 µg/mL.

As to `O=c1[nH]c(=O)n(C2C=C(CO)CO2)cc1I` (stereo not given), the results for the concentration giving a half-maximal response (EC50) with Human betaherpesvirus 5 [1] and with Human betaherpesvirus 5 [2] were 44.1 µg/mL (≈ 131 µM) and 27.2 µg/mL (≈ 80.9 µM), respectively. In addition, the CC50 in the assay with HEL 299 is over 100 µg/mL.

On to `Nc1nc2c(ncn2COC(CO)CO)c(=O)[nH]1` [GANCICLOVIR], for which the EC50 in the assay with Human betaherpesvirus 5 [1] stood at 1.09 µg/mL (≈ 4.27 µM); in the assay on Human betaherpesvirus 5 [2], 0.61 µg/mL (≈ 2.39 µM). In the assay with HEL 299, this compound registered a CC50 of over 10 µg/mL.
